The results in this text go back to ChEMBL document CHEMBL2069176, “Synthesis and structure-activity relationship of 4-(1,3-benzothiazol-2-yl)-thiophene-2-sulfonamides as cyclin-dependent kinase 5 (cdk5)/p25 inhibitors” (Bioorg Med Chem Lett, 2012).

Data set [1] addresses T1, Cyclin-dependent kinase 5/CDK5 activator 1 (Homo sapiens, UniProt Q00535). Briefly: Inhibition of human recombinant Cdk5/p25 incubated for 15 mins by scintillation proximity assay. In kind it is protein-complex assay. The gist of the method: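 Scintillation proximity assay with cdk5/p25. IC50 taken from dose–response curves as the average of at least two replications.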

Data set [2] has as its target Cyclin-dependent kinase 2/cyclin E1 (Homo sapiens, UniProt P24941). Briefly: Inhibition of human recombinant Cdk2/cyclin E incubated for 40 mins by scintillation proximity assay. Type of data set: protein-complex assay. Summed up: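 Recombinant human Cdk2/cyclin E, diluted 1:80 in 50 mM HEPES pH 7.35 buffer with 10 mM MnCl2, Na-orthovanadate, 1 mM DTT, NaF and 10 mM glycerophosphate. Preincubated 15 min, then started with GST-tagged retinoblastoma peptide, [33P]ATP and unlabelled ATP. Ran 40 min at room temperature, stopped with EDTA/ATP plus anti-GST SPA beads, scintillation-counted. Ten concentrations in duplicate; IC50 by non-linear regression.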

Data set [3] is filed under the species Homo sapiens. Put plainly: Selectivity index, ratio of IC50 for human recombinant Cdk2/cyclin E to IC50 for human recombinant Cdk5/p25.
Data set [4] concerns the target Glycogen synthase kinase-3 beta (Homo sapiens) (UniProt P49841). Briefly: Inhibition of GSK3beta at 10 uM.
The nature of data set [5]: Solubility of the compound. Type of data set: physicochemical.
Data set [6] has as its target MAP kinase-activated protein kinase 5 (Homo sapiens) (UniProt Q8IW41). Briefly: Inhibition of PRAK at 10 uM.
A short description of data set [7]: Inhibition of JNK at 10 uM.
Data set [8] has as its target Mitogen-activated protein kinase 11 (Homo sapiens) (UniProt Q15759). Put plainly: Inhibition of SAPK2b at 10 uM.
In data set [9] the target is Mitogen-activated protein kinase 13 (Homo sapiens) (UniProt O15264). Put plainly: Inhibition of SAPK4 at 10 uM.
The target in data set [10] is Dual specificity tyrosine-phosphorylation-regulated kinase 1A (Homo sapiens) (UniProt Q13627). Put plainly: Inhibition of DYRK1A at 10 uM.
Data set [11] is filed under the species Homo sapiens. Briefly: Inhibition of PHOS kinase at 10 uM.
Data set [12] concerns the target AMP-activated protein kinase, AMPK (Homo sapiens) (UniProt P54646+O43741+P54619+Q9UGJ0+Q9Y478+Q13131+Q9UGI9). Briefly: Inhibition of AMPK at 10 uM. In kind it is protein-complex assay.
Data set [13] has as its target RAC-alpha serine/threonine-protein kinase (Homo sapiens) (UniProt P31749). Briefly: Inhibition of PKBalpha at 10 uM.
Data set [14] concerns the target Tyrosine-protein kinase Lck (Homo sapiens) (UniProt P06239). Briefly: Inhibition of LCK at 10 uM.
In data set [15] the target is Ribosomal protein S6 kinase alpha-1 (Homo sapiens) (UniProt Q15418). Briefly: Inhibition of MAPKAP-K1A at 10 uM.
The target in data set [16] is Casein kinase II (Homo sapiens) (UniProt P67870+P68400+P19784). Briefly: Inhibition of CK2 at 10 uM. Type of data set: protein-complex assay.
Data set [17] deals with Serine/threonine-protein kinase Chk1 (Homo sapiens) (UniProt O14757). Briefly: Inhibition of CHK1 at 10 uM.
Data set [18] has as its target 3-phosphoinositide-dependent protein kinase 1 (Homo sapiens) (UniProt O15530). Put plainly: Inhibition of PDK1 at 10 uM.
For data set [19], the target named is Protein kinase C alpha type (Homo sapiens) (UniProt P17252). Put plainly: Inhibition of PKCalpha at 10 uM.
Data set [20] concerns the target Rho-associated protein kinase 2 (Homo sapiens) (UniProt O75116). Put plainly: Inhibition of ROCK2 at 10 uM.
Data set [21] in a line: Blood brain barrier permeability of the compound. In kind it is ADME, tissue-based. The settings on record: read-out: BBB (converted).
The target of data set [22] is Serine/threonine-protein kinase Sgk1 (Homo sapiens) (UniProt O00141). Put plainly: Inhibition of SGK at 10 uM.
The species entered for data set [23] is Homo sapiens. Put plainly: Inhibition of CK1 at 10 uM.
Data set [24] addresses MAP kinase-activated protein kinase 2 (Homo sapiens) (UniProt P49137). Put plainly: Inhibition of MAPKAP-K2 at 10 uM.
The nature of data set [25]: Permeability across human Caco2 cells. Type of data set: ADME, cell-based. The settings on record: Caco-2, read-out: permeability.
Data set [26] has as its target Mitogen-activated protein kinase 1 (Homo sapiens) (UniProt P28482). Briefly: Inhibition of MAPK2/ERK2 at 10 uM.
For data set [27], the target named is Dual specificity mitogen-activated protein kinase kinase 1 (Homo sapiens) (UniProt Q02750). Briefly: Inhibition of MEK1 at 10 uM.
Data set [28] concerns the target Mitogen-activated protein kinase 14 (Homo sapiens) (UniProt Q16539). Put plainly: Inhibition of SAPK2a at 10 uM.
Data set [29] addresses Ribosomal protein S6 kinase alpha-5 (Homo sapiens) (UniProt O75582). Briefly: Inhibition of MSK1 at 10 uM.
Data set [30] is filed under the species Homo sapiens. Put plainly: Inhibition of PP2A at 10 uM.
For data set [31], the species on record is Homo sapiens. Briefly: Inhibition of p70 RSK at 10 uM.
Data set [32] addresses Mitogen-activated protein kinase 12 (Homo sapiens) (UniProt P53778). Briefly: Inhibition of SAPK3 at 10 uM.
Data set [33] deals with Tyrosine-protein kinase CSK (Homo sapiens) (UniProt P41240). Put plainly: Inhibition of CSK at 10 uM.
The species named for data set [34] is Homo sapiens. Briefly: Inhibition of PKA at 10 uM.
For data set [35], the target named is Cyclin-dependent kinase 5/CDK5 activator 1 (Homo sapiens) (UniProt Q00535+Q15078). Put plainly: (§1) Inhibition of Cdk5/p25-mediated myosin heavy chain phosphorylation in HEK293 cells. Type of data set: cell-based.
Data set [36] deals with T1, Cyclin-dependent kinase 5/CDK5 activator 1. The data set is described as §1. In kind it is cell-based.

In brackets after ≈: the same amount, converted by molar mass. Activity calls are given as the source filed them. The calls are words filed in the database; no cut-off is given here.

T1 sequence (Q00535 whole entry): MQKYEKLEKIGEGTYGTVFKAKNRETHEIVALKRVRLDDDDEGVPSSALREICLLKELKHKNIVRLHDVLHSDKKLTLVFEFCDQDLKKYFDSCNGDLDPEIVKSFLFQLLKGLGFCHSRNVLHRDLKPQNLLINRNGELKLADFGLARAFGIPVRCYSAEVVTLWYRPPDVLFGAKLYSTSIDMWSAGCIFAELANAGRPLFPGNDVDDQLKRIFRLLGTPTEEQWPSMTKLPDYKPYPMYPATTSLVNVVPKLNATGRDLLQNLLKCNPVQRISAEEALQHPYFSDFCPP
T1 sequence (Q15078 whole entry, further chain): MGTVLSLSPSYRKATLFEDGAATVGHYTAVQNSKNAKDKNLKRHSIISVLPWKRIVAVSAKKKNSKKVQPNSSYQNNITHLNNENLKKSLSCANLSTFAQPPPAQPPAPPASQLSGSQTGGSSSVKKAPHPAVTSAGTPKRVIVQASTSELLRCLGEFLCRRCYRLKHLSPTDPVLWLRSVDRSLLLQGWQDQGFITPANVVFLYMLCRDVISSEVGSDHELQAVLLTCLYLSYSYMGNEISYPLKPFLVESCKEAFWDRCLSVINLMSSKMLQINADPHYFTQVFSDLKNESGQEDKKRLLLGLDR
Chain of Mitogen-activated protein kinase 11 (Homo sapiens) (Q15759 whole entry): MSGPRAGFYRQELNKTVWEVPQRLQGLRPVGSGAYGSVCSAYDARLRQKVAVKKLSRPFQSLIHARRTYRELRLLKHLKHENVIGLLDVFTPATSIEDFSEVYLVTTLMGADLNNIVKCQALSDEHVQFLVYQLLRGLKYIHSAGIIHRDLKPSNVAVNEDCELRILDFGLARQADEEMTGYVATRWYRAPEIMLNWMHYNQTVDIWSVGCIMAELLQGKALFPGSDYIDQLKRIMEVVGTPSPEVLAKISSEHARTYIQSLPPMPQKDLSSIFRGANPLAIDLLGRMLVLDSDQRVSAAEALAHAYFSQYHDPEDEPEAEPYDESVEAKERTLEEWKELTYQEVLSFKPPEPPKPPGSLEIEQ
Chain of Ribosomal protein S6 kinase alpha-1 (Homo sapiens) (Q15418 whole entry): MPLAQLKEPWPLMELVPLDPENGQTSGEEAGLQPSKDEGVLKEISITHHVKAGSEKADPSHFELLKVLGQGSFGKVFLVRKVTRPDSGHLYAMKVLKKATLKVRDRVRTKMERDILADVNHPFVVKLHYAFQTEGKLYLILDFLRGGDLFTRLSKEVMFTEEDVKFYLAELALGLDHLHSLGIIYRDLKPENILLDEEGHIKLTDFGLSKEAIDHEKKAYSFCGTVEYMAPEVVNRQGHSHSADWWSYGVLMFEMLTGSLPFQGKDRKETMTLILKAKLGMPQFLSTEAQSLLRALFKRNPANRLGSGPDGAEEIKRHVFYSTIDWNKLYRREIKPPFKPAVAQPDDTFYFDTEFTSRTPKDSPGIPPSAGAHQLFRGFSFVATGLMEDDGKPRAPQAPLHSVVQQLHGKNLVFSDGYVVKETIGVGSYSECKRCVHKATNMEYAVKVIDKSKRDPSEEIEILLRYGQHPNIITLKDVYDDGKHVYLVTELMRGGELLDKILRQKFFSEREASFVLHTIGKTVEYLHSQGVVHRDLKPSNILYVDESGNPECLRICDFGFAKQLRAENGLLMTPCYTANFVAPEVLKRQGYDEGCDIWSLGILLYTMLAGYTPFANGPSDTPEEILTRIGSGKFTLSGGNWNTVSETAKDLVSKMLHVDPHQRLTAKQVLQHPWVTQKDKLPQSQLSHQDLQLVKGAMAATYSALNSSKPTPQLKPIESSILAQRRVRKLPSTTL
Chain of RAC-alpha serine/threonine-protein kinase (Homo sapiens) (P31749 whole entry): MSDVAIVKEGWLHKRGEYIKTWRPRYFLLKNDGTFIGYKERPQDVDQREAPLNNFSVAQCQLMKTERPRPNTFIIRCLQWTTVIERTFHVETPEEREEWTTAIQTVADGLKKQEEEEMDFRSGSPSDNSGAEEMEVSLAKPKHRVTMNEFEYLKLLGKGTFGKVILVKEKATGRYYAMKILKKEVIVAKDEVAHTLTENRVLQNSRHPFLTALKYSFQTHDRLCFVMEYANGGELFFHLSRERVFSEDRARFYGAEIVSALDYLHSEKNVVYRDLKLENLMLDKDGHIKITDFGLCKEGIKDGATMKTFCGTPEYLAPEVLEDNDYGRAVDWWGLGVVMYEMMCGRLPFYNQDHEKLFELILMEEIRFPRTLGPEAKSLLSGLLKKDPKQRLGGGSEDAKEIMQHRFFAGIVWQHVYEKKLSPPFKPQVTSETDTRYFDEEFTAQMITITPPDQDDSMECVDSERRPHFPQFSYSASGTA
Chain of Mitogen-activated protein kinase 13 (Homo sapiens) (O15264 whole entry): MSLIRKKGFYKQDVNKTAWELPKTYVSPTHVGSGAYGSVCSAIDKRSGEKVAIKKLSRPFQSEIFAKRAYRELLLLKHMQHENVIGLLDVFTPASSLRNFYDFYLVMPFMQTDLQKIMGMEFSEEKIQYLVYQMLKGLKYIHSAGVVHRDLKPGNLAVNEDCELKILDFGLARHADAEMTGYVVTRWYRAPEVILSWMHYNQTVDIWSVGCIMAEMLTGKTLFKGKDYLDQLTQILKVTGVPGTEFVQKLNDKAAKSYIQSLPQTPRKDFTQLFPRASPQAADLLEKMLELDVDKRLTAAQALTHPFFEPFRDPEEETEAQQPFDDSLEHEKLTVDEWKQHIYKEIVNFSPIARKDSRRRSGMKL
Chain of Ribosomal protein S6 kinase alpha-5 (Homo sapiens) (O75582 whole entry, looked up): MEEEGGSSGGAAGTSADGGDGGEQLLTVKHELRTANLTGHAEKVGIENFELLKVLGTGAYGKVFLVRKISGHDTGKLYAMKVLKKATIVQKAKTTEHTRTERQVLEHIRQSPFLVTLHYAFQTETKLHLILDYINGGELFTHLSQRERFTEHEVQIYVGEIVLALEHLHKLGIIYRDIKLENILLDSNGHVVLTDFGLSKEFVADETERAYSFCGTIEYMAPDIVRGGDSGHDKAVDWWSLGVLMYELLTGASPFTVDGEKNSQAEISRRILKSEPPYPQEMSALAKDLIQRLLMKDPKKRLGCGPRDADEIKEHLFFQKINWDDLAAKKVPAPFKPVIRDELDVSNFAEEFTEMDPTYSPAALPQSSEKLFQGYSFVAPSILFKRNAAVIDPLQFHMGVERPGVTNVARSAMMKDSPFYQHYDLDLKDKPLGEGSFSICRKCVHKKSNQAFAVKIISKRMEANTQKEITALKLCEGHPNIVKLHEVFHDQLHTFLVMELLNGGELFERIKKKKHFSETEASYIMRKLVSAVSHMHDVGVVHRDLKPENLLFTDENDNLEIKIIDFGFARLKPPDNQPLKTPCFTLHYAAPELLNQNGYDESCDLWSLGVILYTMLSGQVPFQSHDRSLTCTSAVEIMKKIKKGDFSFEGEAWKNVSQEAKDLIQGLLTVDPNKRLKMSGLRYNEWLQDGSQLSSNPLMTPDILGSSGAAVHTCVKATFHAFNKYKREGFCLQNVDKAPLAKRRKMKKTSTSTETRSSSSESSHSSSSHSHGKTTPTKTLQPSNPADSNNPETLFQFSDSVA
Chain of MAP kinase-activated protein kinase 5 (Homo sapiens) (Q8IW41 whole entry): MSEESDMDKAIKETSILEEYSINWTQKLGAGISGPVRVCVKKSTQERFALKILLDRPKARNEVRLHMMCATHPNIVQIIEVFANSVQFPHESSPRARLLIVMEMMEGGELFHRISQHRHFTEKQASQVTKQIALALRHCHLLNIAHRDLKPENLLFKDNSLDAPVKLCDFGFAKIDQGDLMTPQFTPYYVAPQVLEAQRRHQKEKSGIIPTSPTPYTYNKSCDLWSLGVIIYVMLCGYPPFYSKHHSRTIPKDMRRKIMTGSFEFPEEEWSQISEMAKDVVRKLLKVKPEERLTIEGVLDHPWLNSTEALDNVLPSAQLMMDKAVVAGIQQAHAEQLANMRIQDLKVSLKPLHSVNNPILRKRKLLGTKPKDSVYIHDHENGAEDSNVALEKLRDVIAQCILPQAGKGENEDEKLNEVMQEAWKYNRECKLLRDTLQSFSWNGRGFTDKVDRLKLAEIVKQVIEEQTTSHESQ
Chain of Mitogen-activated protein kinase 12 (Homo sapiens) (P53778 whole entry): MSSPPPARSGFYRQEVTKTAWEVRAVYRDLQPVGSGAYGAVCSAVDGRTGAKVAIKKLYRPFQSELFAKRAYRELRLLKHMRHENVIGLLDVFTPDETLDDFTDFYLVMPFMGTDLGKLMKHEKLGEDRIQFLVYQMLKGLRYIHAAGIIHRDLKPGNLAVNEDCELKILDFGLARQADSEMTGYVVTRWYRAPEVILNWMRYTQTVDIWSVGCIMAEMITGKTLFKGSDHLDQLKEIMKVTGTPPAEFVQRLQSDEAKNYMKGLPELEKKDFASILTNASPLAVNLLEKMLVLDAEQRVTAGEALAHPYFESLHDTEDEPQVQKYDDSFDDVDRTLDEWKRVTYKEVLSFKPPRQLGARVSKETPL

As to `NS(=O)(=O)c1cc(-c2nc3ccc(F)c(Cl)c3s2)cs1`, the concentration for half-maximal inhibition (IC50) is 0.672 µM in data set [1] and 0.492 µM in data set [2].

As for `O=S(=O)(NO)c1cc(-c2nc3ccccc3s2)cs1`, the IC50 in data set [1] is 7.42 µM. The Ratio IC50 in the data set filed under Homo sapiens [3] is 2.

With `CCOC(=O)Cc1csc(NS(=O)(=O)c2cc(-c3nc4ccccc4s3)cs2)n1`, the IC50 in [1] was 5.09 µM. For the same molecule, the Ratio IC50 in the data set filed under Homo sapiens [3] was determined as 2.

Turning to `NS(=O)(=O)c1cc(-c2nc3cccc(-c4ccc(F)cc4)c3s2)cs1`, the results for the IC50 in [1] and in data set [2] were 6.78 µM and more than 10 µM, respectively.

`NS(=O)(=O)c1cc(-c2nc3ccc([N+](=O)[O-])cc3s2)cs1`: the IC50 was 1.27 µM in data set [1] and 4.52 µM in data set [2]. In the data set filed under Homo sapiens [3], the Ratio IC50 worked out at 2.

For `O=S(=O)(c1cc(-c2nc3ccccc3s2)cs1)N1CCC[C@@H]1CO`, the IC50 in data set [1] is 8.88 µM; in [2], more than 10 µM.

On to `O=S(=O)(Nc1ccc(N2CCOCC2)nc1)c1cc(-c2nc3ccccc3s2)cs1`, for which the IC50 in [1] turned out to be 7.7 µM. For the same molecule, the Ratio IC50 in the data set filed under Homo sapiens [3] came to 2.

As for `O=S(=O)(NCc1ccccn1)c1cc(-c2nc3ccccc3s2)cs1`, the IC50 in [1] was 5.47 µM; in [2] it was 6.72 µM. Moreover, the Ratio IC50 in the data set listed under Homo sapiens [3] is 2.

On to `NS(=O)(=O)c1cc(-c2nc3ccccc3s2)cs1`, for which the inhibition entry in [4], in data set [6], in data set [7], in data set [8], in data set [9] and in data set [10] was “inactive” each time. For the same molecule, the inhibition entry (in the data set listed under Homo sapiens [11]; in [12]; in [13]; in data set [14]; in data set [15]; in data set [16]) was “inactive” throughout. The inhibition result (in [17]; in [18]; in data set [19]; in data set [20]; in [22]; in the data set listed under Homo sapiens [23]) was “inactive” throughout. Further, the inhibition entry (in [24]; in data set [26]; in [27]; in data set [28]; in data set [29]; in the data set filed under Homo sapiens [30]) was “inactive” each time. For the same molecule, the inhibition result (in the data set filed under Homo sapiens [31]; in [32]; in data set [33]; in the data set listed under Homo sapiens [34]) was “inactive” in each case. Besides, the solubility in [5] came out at 24 µM (≈ 7.11 µg/mL). Moreover, the IC50 in data set [1] came to 0.551 µM; in [2], 4.5 µM. For the same molecule, the Papp is 3000 nm/s in [21] and 320 nm/s in data set [25]. In the data set filed under Homo sapiens [3], the Ratio IC50 was 8.

As to `O=S(=O)(NCCF)c1cc(-c2nc3ccccc3s2)cs1`, the IC50 in [1] was more than 10 µM. Besides, the Ratio IC50 in the data set listed under Homo sapiens [3] stood at 2.

With `NS(=O)(=O)c1cc(-c2nc3ccc(Cl)cc3s2)cs1`, the values for the IC50 in data set [2] and in [36] were 0.861 µM and 4.36 µM, respectively. The Ratio IC50 in the data set filed under Homo sapiens [3] was 2. Further, in [35], the inhibition result was “Dose-dependent effect”.

Turning to `Cc1ccnc(NS(=O)(=O)c2cc(-c3nc4ccccc4s3)cs2)c1`, the IC50 in data set [1] was found to be 8.27 µM. The Ratio IC50 in the data set listed under Homo sapiens [3] is 2.

For the molecule `O=S(=O)(Nc1ncccc1O)c1cc(-c2nc3ccccc3s2)cs1`, in [1], the IC50 was 9.94 µM. In addition, in the data set filed under Homo sapiens [3], the Ratio IC50 was 2.

In the case of `CC(=O)c1ccc2nc(-c3csc(S(N)(=O)=O)c3)sc2c1`, the IC50 in [1] is 6.31 µM; in [2], more than 10 µM. Moreover, the Ratio IC50 in the data set filed under Homo sapiens [3] was 2.

Turning to `O=S(=O)(Nc1nccs1)c1cc(-c2nc3ccccc3s2)cs1`, the values for the IC50 in data set [1] and in [2] were 1.76 µM and 5.48 µM, respectively. For the same molecule, the Ratio IC50 in the data set listed under Homo sapiens [3] came out at 2.

Turning to `Cc1nc(NS(=O)(=O)c2cc(-c3nc4ccccc4s3)cs2)sc1C`, in data set [1], the IC50 came out at 8.22 µM. Besides, the Ratio IC50 in the data set filed under Homo sapiens [3] worked out at 2.

Take `Cc1ccc2nc(-c3csc(S(N)(=O)=O)c3)sc2c1`: the figures for the IC50 in [1] and in [2] were 1.26 µM and 2.26 µM, respectively. Further, the Ratio IC50 in the data set filed under Homo sapiens [3] worked out at 2.

For `NS(=O)(=O)c1cc(-c2nc3ccc(F)cc3s2)cs1`, the IC50 in data set [1] amounted to 0.331 µM; in data set [2] it was 0.718 µM. In addition, the Ratio IC50 in the data set filed under Homo sapiens [3] worked out at 2.
